Here are results for 22 sequences from the EternaBench riboswitch data.

This data set has as its system MS2 coat protein. As to the kind of experiment: apparent Kd, MS2 coat protein; higher = weaker binding; RNA-MaP array. Put shortly:
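The designed RNAs, transcribed from sequenced DNA templates on an Illumina sequencing chip, were incubated with fluorescently labeled MS2 coat protein at room temperature. Protein ranged from 1.5 nM to 3 μM, with 0.8–1.5 h incubation at the lowest and 10–20 min at the highest concentrations, in Tris-HCl pH 7.5 buffer with KCl, MgCl2, BSA, DTT, tRNA and Tween20, with or without input ligand. The median of per-cluster binding-curve fits gives the apparent Kd, and designs measured on fewer than 10 clusters were excluded.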

Where [1] appears, read: designed as: ON switch for flavin mononucleotide, no ligand.
Setting [2] is: ligand present: flavin mononucleotide, designed as: ON switch for flavin mononucleotide.
[3] abbreviates: designed as: OFF switch for flavin mononucleotide, no ligand.
The mark [4] stands for this setting: ligand present: flavin mononucleotide, designed as: OFF switch for flavin mononucleotide.

By apparent Kd is commonly meant a dissociation constant that holds for the conditions of the assay.

For the sequence “ACUGUCUUUGAUGAUAUGUAUGGGUCAUUGCGAGGACCGGUACGGCCGCCACUCGGUCCGCCACAUGAGGAUCACCCAUGUCUAU”, the “apparent Kd” value turned out to be 94.5 nM (designed as: OFF switch for tryptophan, no ligand) and 195 nM (ligand present: tryptophan, designed as: OFF switch for tryptophan).

“CUGACGUAACAUGAGGAUCACCCAUGUUUGGCGCUAUAGCAACAGGAUAUUCCGCUCACGGAGCUGAAGAAGGGUUACAGUCAC”: the “apparent Kd” value under setting [1] was found to be 14 nM and the “apparent Kd” value under setting [2] was found to be 8.37 nM.

Turning to “GCACUAGAGCAAGGAUAUAUAUCGGAAUCUACAUGAGGAUCACCCAUGUGUGUGACUUCUCGCAGAUAGAAGGUGCUCGCUGAC”, the “apparent Kd” value is 433 nM under setting [3] and 206 nM under setting [4].

Consider “CCUCGAUUUUGAUACCGAUAUGUCUUUGAUACCAGCGCCAUAGUACGCCCUUGGCAGCAAGAAACAUGAGGAUCACCCAUGUUAA”, for which the “apparent Kd” value is, setting by setting: (designed as: OFF switch for theophylline, no ligand) 16.7 nM; (ligand present: theophylline, designed as: OFF switch for theophylline) 49.8 nM.

Regarding “UCCAAAUUCCAGAAGGCGUUUAAGCGAGGGUAGGGCGUGCAACAUGAGGAUCACCCAUGUAAUCACGAGGAUAUGGGAGGCACC”, the “apparent Kd” value by setting is: under setting [3], 7.65 nM; under setting [4], 8.34 nM.

With “UGGACUUCAGGAUAUACAUGAGGAUCACCCAUGUAUACGUGUAUGAUCCCAGAAACAAGUAGAAGGGAAAGCCG”, the “apparent Kd” value turned out to be 5.71 nM under setting [3] and 5.65 nM under setting [4].

On to “ACUAAUCAGCAACAUGAGGAUCACCCAUGUGGGCCGUCCGGCAGAAGGCCUACGCACUUAGACUAGGAGGAUAUGCAAGCAACU”, for which the “apparent Kd” value under setting [3] came to 15.7 nM and the “apparent Kd” value under setting [4] was 18.4 nM.

Turning to “AUAAUCCCUGUUCAGAGACAUGAGGAUCACCCAUGUUUAACGAGAAGGUGAGUGCGACGGCGUCUCAAGGAUAUCGACGUGACC”, the “apparent Kd” value worked out at 9.05 nM under setting [3] and 10.4 nM under setting [4].

As for “UUUAGGUCAGAGAAGGGCCAUUCUACAUACUCGGCAGGAUAUCUAUUACCUGACAUGAGGAUCACCCAUGUGGUGAACCGACCA”, the “apparent Kd” value is, setting by setting: under setting [1], 199 nM; under setting [2], 311 nM.

As to “UACUUGAAGUUGCAGGAUAUUUAGGAUCUAACAUGAGGAUCACCCAUGUUAUAUGAGAGACGUAUAAAGAAGGGCAGCGUGAUAGA”, the “apparent Kd” value under setting [1] worked out at 9.4 nM and the “apparent Kd” value under setting [2] is 5.9 nM.

“AGAGUGAGAGGAUAUUUUGGCGUAGACAUGAGGAUCACCCAUGUGUCGUGGGCACUGCUGAAAGAAGGCUCAGCUC”: the “apparent Kd” value came to 29.3 nM under setting [3] and 25.3 nM under setting [4].

Take “CCAUAAGACGAGAAGGGCUGCCAACUAGGUAGAGCAGGAUAUCGUCUUACUCGUCAUGGCAAAACAUGAGGAUCACCCAUGUAU”: the “apparent Kd” value was determined as 8.16 nM under setting [3] and 7.82 nM under setting [4].

Take “AAGAGCAGAGGAUAUACAUAGGCAUCAGUUGAAGCAGCUGAACAUGAGGAUCACCCAUGUAGAAGGCUGACAAA”: the “apparent Kd” value reads like this: under setting [3], 5.43 nM; under setting [4], 7.29 nM.

“CGAAGUAGUAGAGGAUAUGCUAGAGAUGGUUCUGCAGAAGGCUACCCUCUUGAUUAUAUUACAUGAGGAUCACCCAUGUUGGUU”: the “apparent Kd” value amounted to 10.7 nM under setting [3] and 10.2 nM under setting [4].

For “UCGGUUCGUGUAGGAUAUACUCGCAAACAGGCAAAAUGCCUACAUGAGGAUCACCCAUGUUAGUGGUAGAAGGACACCUCAACA”, the “apparent Kd” value worked out at 479 nM under setting [1] and 115 nM under setting [2].

As to “AUAAACCUAGGAUAUACCAGGACGAUUCAACAAGAAAACGAACAUGAGGAUCACCCAUGUAGAAGGAGGGAAAG”, the “apparent Kd” value came out at 20.5 nM under setting [3] and 25.3 nM under setting [4].

Consider “CCGUUUCGGACAAGCAACACAUGAGGAUCACCCAUGUCAAUCUAGGAUAUCAUAAGGAUAUAACGUGAGAAGGAGAGCGACAGG”, for which the “apparent Kd” value is 33.2 nM under setting [3] and 24.4 nM under setting [4].

As for “CCCGUGCUGCGAGGAUAUGUGUAGGAUGUUUCCACAGAAGGCGCUGGAGACAUGAGGAUCACCCAUGUGAACCCACGUACGACA”, the “apparent Kd” value under setting [1] is 24.9 nM and the “apparent Kd” value under setting [2] is 19.9 nM.

Turning to “GGCGGGAAAUGAGGAUAUGGUAGUUGAGAAACGCCAGAAGGCAUUGGCAAGGCUAGAGACAUGAGGAUCACCCAUGUAAUCAUA”, the “apparent Kd” value came to 8.35 nM under setting [1] and 7 nM under setting [2].

As to “UAAAGAGAAGGAUAUACAGGAAGAAAAGCCUCACAAUCGUAACAUGAGGAUCACCCAUGUAGAAGGACUAACAA”, the “apparent Kd” value is, setting by setting: under setting [3], 38.7 nM; under setting [4], 29.5 nM.

Turning to “AGGGACAUGAGGAUCACCCAUGUUGAAACUCGAGGACCGGUACGGCCGCCACUCGUAUAAUCGAUGUCCAUUUGGGAUUCCGGCU”, the “apparent Kd” value is, setting by setting: (designed as: ON switch for tryptophan, no ligand) 25.3 nM; (ligand present: tryptophan, designed as: ON switch for tryptophan) 24.2 nM.

Take “CGAUGGGUAACAGGAUAUGAAUGGAAACCUCCAGUGUUGAGCACUUACAUGAGGAUCACCCAUGUUCAGAAGGGUUUGUGAUUG”: the “apparent Kd” value runs as follows: under setting [1], 38.9 nM; under setting [2], 59.9 nM.
